Activity calls are given as the source filed them. The calls are words filed in the database; no cut-off is given here.
Key:
[1] = Antiplatelet activity in rabbit platelet rich plasma assessed as inhibition of arachidonic acid-induced platelet aggregation at 0.1 mM preincubated for 5 mins followed by arachidonic acid addition measured after 5 mins by Born's turbidimetric method relative to control; assay type: functional; conditions: Oryctolagus cuniculus
In short: (§1)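 Rabbit PRP was taken from centrifugation supernatant, and PPP was obtained at 3000 rpm for 10 min. PRP was pretreated in duplicate with test agent or vehicle for 5 min at 37 °C, then given ADP (10 µM) or AA (1 mM). Aggregation was followed turbidimetrically by optical density. Results are % inhibition versus vehicle-treated, inducer-exposed samples, n = 6, mean ± SD.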

[2] = Antiplatelet activity in rabbit platelet rich plasma assessed as inhibition of ADP-induced platelet aggregation at 0.1 mM preincubated for 5 mins followed by ADP addition measured after 5 mins by Born's turbidimetric method relative to control; assay type: functional; conditions: Oryctolagus cuniculus; in short: as §1
[3] = Neuroprotective activity against H2O2-induce cell damage in rat PC12 cells assessed as cell viability at 10 uM preincubated for 1 hr followed by H2O2 induction measured after 3 hrs by MTT assay in presence of NBP (reference value: 50.85%); assay type: functional; conditions: PC-12, read-out: Activity
PC-12 [4] = assay: Antioxidant activity in rat PC12 cells assessed as reduction of H2O2/Fe2+-mediated hydroxyl radical formation at 10 uM preincubated for 1 hr followed by H2O2/Fe2+ addition by Griess assay; assay type: functional
In short: (§2)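 PC12 cells grown in DMEM with 10% heat-inactivated horse serum, 5% FBS, 1.0 mM sodium pyruvate, penicillin/streptomycin, 37 °C, 5% CO2. Cells pretreated in triplicate for 1 h, then exposed to 1 mM H2O2/20 µM Fe2+ (pH 7.4). After a medium change, cells were collected in 0.5 mL phosphate buffer (pH 7.4). Hydroxyl radical activity was read by Griess assay.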

PC-12 [5] = assay: Antioxidant activity in rat PC12 cells assessed as reduction of H2O2/Fe2+-mediated hydroxyl radical formation at 10 uM preincubated for 1 hr followed by H2O2/Fe2+ addition by Griess assay in presence of NBP; assay type: functional; in short: as §2
[6] = Neuroprotective activity against H2O2-induce cell damage in rat PC12 cells assessed as cell viability at 10 uM preincubated for 1 hr followed by H2O2 induction measured after 3 hrs by MTT assay (reference value: 50.85%); assay type: functional; conditions: PC-12, read-out: Activity
[7] = Antiplatelet activity in rabbit platelet rich plasma assessed as inhibition of arachidonic acid-induced platelet aggregation at 0.1 mM preincubated for 5 mins followed by arachidonic acid addition measured after 5 mins by Born's turbidimetric method in presence of NBP relative to control; assay type: functional; conditions: Oryctolagus cuniculus; in short: as §1
PC-12 [8] = assay: Antioxidant activity in rat PC12 cells assessed as reduction of NADH-mediated superoxide anion radical formation at 10 uM preincubated for 1 hr followed by NADH addition by NBT assay; assay type: functional
In short: (§3)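 PC12 cells were cultured as for the other PC12 assays and pretreated in triplicate for 1 h. Each tube then received DMSO, 468 µM NADH and 300 µM NBT. Superoxide activity was read by NBT assay, with DMSO used to fully dissolve the formazan.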

PC-12 [9] = assay: Antioxidant activity in rat PC12 cells assessed as reduction of NADH-mediated superoxide anion radical formation at 10 uM preincubated for 1 hr followed by NADH addition by NBT assay in presence of NBP; assay type: functional; in short: as §3
[10] = Antiplatelet activity in rabbit platelet rich plasma assessed as inhibition of ADP-induced platelet aggregation at 0.1 mM preincubated for 5 mins followed by ADP addition measured after 5 mins by Born's turbidimetric method in presence of NBP relative to control; assay type: functional; conditions: Oryctolagus cuniculus; in short: as §1
[11] = Neuroprotective activity against H2O2-induce cell damage in rat PC12 cells assessed as cell viability at 1 uM preincubated for 1 hr followed by H2O2 induction measured after 3 hrs by MTT assay (reference value: 50.85%); assay type: functional; conditions: PC-12, read-out: Activity
PC-12 [12] = assay: Neuroprotective activity against H2O2-induce cell damage in rat PC12 cells assessed as cell viability at 10 uM preincubated for 1 hr followed by H2O2 induction measured after 3 hrs by MTT assay; assay type: functional, cell-based
[13] = Neuroprotective activity against H2O2-induce cell damage in rat PC12 cells assessed as cell viability at 10 uM preincubated for 1 hr followed by H2O2 induction measured after 3 hrs by MTT assay in presence of edaravone (reference value: 50.85%); assay type: functional; conditions: PC-12, read-out: Activity
[14] = Antiplatelet activity in rabbit platelet rich plasma assessed as inhibition of arachidonic acid-induced platelet aggregation at 0.1 mM preincubated for 5 mins followed by arachidonic acid addition measured after 5 mins by Born's turbidimetric method in presence of edaravone relative to control; assay type: functional; conditions: Oryctolagus cuniculus; in short: as §1
[15] = Antiplatelet activity in rabbit platelet rich plasma assessed as inhibition of ADP-induced platelet aggregation at 0.1 mM preincubated for 5 mins followed by ADP addition measured after 5 mins by Born's turbidimetric method in presence of edaravone relative to control; assay type: functional; conditions: Oryctolagus cuniculus; in short: as §1
PC-12 [16] = assay: Antioxidant activity in rat PC12 cells assessed as reduction of NADH-mediated superoxide anion radical formation at 10 uM preincubated for 1 hr followed by NADH addition by NBT assay in presence of edaravone; assay type: functional; in short: as §3
PC-12 [17] = assay: Antioxidant activity in rat PC12 cells assessed as reduction of H2O2/Fe2+-mediated hydroxyl radical formation at 10 uM preincubated for 1 hr followed by H2O2/Fe2+ addition by Griess assay in presence of edaravone; assay type: functional; in short: as §2

SMILES	inhibition at 100 µM [1] [%]	inhibition at 100 µM [2] [%]	Activity (PC-12 [4]) [U/ml]	viability at 10 µM [6] [%]	Activity (PC-12 [8]) [U/L]	other results
CCCCC(OC(C)=O)c1ccccc1C(=O)Oc1cc(C)nn1-c1ccc(Cl)cc1 (centres undefined)	40.3	29.3	–	–	–	–
CC1=NN(c2ccccc2)C(=O)C1 [EDARAVONE]	25.5	24.8	25.2753	76.9	97.6942	viability at 10 µM [3]: 76.6%; Activity (PC-12 [5]): 36.8347 U/ml; inhibition at 100 µM [7]: 42.5%; Activity (PC-12 [9]): 140.787 U/L; inhibition at 100 µM [10]: 28.1%
CCCCC(OC(C)=O)c1ccccc1C(=O)Oc1cc(C(F)(F)F)nn1-c1cccc(Cl)c1 (centres undefined)	21.2	31.2	–	–	–	–
CCCCC(OC(C)=O)c1ccccc1C(=O)Oc1cc(C(F)(F)F)nn1-c1ccc(F)cc1 (centres undefined)	27.5	13.6	–	–	–	–
CCCCC(OC(C)=O)c1ccccc1C(=O)Oc1cc(C(F)(F)F)nn1-c1ccccc1 (centres undefined)	29.3	26.9	–	–	–	–
CCCCC(OC(C)=O)c1ccccc1C(=O)Oc1cc(C)nn1-c1ccc(C)cc1 (centres undefined)	20.5	21.3	–	86	–	–
CCCCC(OC(C)=O)c1ccccc1C(=O)Oc1cc(C)nn1-c1cccc(Cl)c1 (centres undefined)	46.1	35.2	–	–	–	–
Clc1ccccc1CN1CCc2sccc2C1 [TICLOPIDINE]	–	11.5	15.0616	67.2	26.9592	–
CCCCC(OC(C)=O)c1ccccc1C(=O)Oc1cc(C)nn1-c1ccc(F)cc1 (centres undefined)	59.9	31.8	65.51	93.3	141.49	viability at 1 µM [11]: 88.1%
CCCCC(OC(C)=O)c1ccccc1C(=O)Oc1cc(C)nn1-c1ccccc1 (centres undefined)	15.4	23	–	–	–	–
CC(=O)Oc1ccccc1C(=O)O [ASPIRIN]	16.2	–	30.6956	77.4	79.3793	–
CC1=NN(c2ccc(F)cc2)C(=O)C1	24.3	13.5	31.7447	–	117.579	Activity (PC-12 [12]): Active
CCCCC(OC(C)=O)c1ccccc1C(=O)Oc1cc(C)nn1-c1ccc([N+](=O)[O-])cc1 (centres undefined)	39.6	33.9	–	85.2	–	–
CCCCC1OC(=O)c2ccccc21 (racemic) [RAC-3-N-BUTYLPHTHALIDE]	14.1	22.9	16.2026	71	36.7429	viability at 10 µM [13]: 76.6%; inhibition at 100 µM [14]: 42.5%; inhibition at 100 µM [15]: 28.1%; Activity (PC-12 [16]): 140.787 U/L; Activity (PC-12 [17]): 36.8347 U/ml
CCCCC(OC(C)=O)c1ccccc1C(=O)Oc1cc(C(F)(F)F)nn1-c1ccc([N+](=O)[O-])cc1 (centres undefined)	21.3	15.4	–	87.3	–	–
CCCCC(OC(C)=O)c1ccccc1C(=O)Oc1cc(C(F)(F)F)nn1-c1ccc(C)cc1 (centres undefined)	40.7	25.5	–	–	–	–
CCCCC(OC(C)=O)c1ccccc1C(=O)Oc1cc(C(F)(F)F)nn1-c1ccc(Cl)cc1 (centres undefined)	26.6	23.2	–	83	–	–
CCCCC(OC(C)=O)c1ccccc1C(=O)Oc1cc(C(F)(F)F)nn1-c1ccc(OC)cc1 (centres undefined)	37.7	19.9	–	–	–	–
CCCCC(OC(C)=O)c1ccccc1C(=O)Oc1cc(C)nn1-c1ccc(OC)cc1 (centres undefined)	29.4	30.2	–	–	–	–
CCCCC(OC(C)=O)c1ccccc1C(=O)O (centres undefined)	27.7	17.7	17.6015	–	56.1954	Activity (PC-12 [12]): Active

Reference: ChEMBL document CHEMBL3603784, “Novel hybrids of 3-n-butylphthalide and edaravone: Design, synthesis and evaluations as potential anti-ischemic stroke agents” (2015)
